Calls of active or inactive are those of the source.
Tests used:
Homo sapiens = organism: Homo sapiens; experiment: Induction of apoptosis in human MEC1 cells assessed as decrease in XIAP level up to 3 uM after 2 hrs by immunoblotting analysis; format: functional, cell-based
[1] = Clearance in Sprague-Dawley rat at 3 mg/kg, iv by LC-MS/MS analysis; format: ADME, organism-based; settings: in vivo
MV4-11 = experiment: Antitumor activity against human MV4-11 cells xenografted in nu/nu mouse assessed as tumor growth inhibition at 20 to 30 mg/kg, po administered via gavage for 21 days measured on day 21 post last dose; format: functional, organism-based
Outline: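 Female nu/nu mice, five weeks old, implanted subcutaneously in the right flank with 5 million MV4-11 cells in PBS/Matrigel 1:1. Daily oral gavage in 0.5% methylcellulose/0.4% Tween80 started at tumor volume 200–400 mm³, 10, 20 or 30 mg/kg/day or vehicle, 5 mice per group. Tumor volume (W²×L)/2 and body weight measured daily; mean ± SEM.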

[2] = target: Activin receptor type-2A (Homo sapiens) (UniProt P27037); experiment: Binding affinity to wild-type human ACVR2A (V171 to T499 residues) expressed in bacterial expression system assessed as remaining unbound target protein level at 1000 nM by Kinomescan method relative to control
Outline: (§1)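 Single-point competition binding screen across a panel of 468 kinases and mutants, with the inhibitor at 1 μM. Binding is read out as percent of a DMSO control, and targets below 1 percent control were classed as strong binders.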

[3] = target: Activin receptor type-2B (Homo sapiens) (UniProt Q13705); experiment: Binding affinity to wild-type human ACVR2B (H169 to D504 residues) expressed in bacterial expression system assessed as remaining unbound target protein level at 1000 nM by Kinomescan method relative to control; outline: as §1
[4] = target: RAC-gamma serine/threonine-protein kinase (Homo sapiens) (UniProt Q9Y243); experiment: Binding affinity to wild-type human partial length AKT3 expressed in bacterial expression system assessed as remaining unbound target protein level at 1000 nM by Kinomescan method relative to control
Outline: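 Profiled in a KINOMEscan binding panel with the inhibitor at a single concentration of 1 μM. Binding to each kinase was read out as percent of control, relative to a DMSO control. Strong binders were defined as those with a percent control value below 1.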

[5] = target: Dual specificity protein kinase CLK3 (Homo sapiens) (UniProt P49761); experiment: Binding affinity to wild-type human full length CLK3 (M1 to R490 residues) expressed in bacterial expression system assessed as remaining unbound target protein level at 1000 nM by Kinomescan method relative to control; outline: as §1
[6] = test system: Epidermal growth factor receptor (Homo sapiens), P00533 [L861Q]; experiment: Binding affinity to human partial length EGFR L861Q mutant (R669 to V1011 residues) expressed in bacterial expression system assessed as remaining unbound target protein level at 1000 nM by Kinomescan method relative to control
Outline: (§2)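 KINOMEscan competition-binding profiling across the panel of 468 kinases and mutants, with inhibitor tested at 1 μM. Binding is expressed as percent of control, with DMSO as the reference control.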

[7] = target: Ephrin type-B receptor 2 (Homo sapiens) (UniProt P29323); experiment: Binding affinity to wild-type human partial length EPHB2 (I597 to L902 residues) expressed in bacterial expression system assessed as remaining unbound target protein level at 1000 nM by Kinomescan method relative to control
[8] = target: Ephrin type-B receptor 6 (Homo sapiens) (UniProt O15197); experiment: Binding affinity to wild-type human partial length EPHB6 (Q634 to P948 residues) expressed in mammalian expression system assessed as remaining unbound target protein level at 1000 nM by Kinomescan method relative to control
[9] = target: Receptor tyrosine-protein kinase erbB-2 (Homo sapiens) (UniProt P04626); experiment: Binding affinity to wild-type human partial length ERBB2 (K646 to V1225 residues) expressed in mammalian expression system assessed as remaining unbound target protein level at 1000 nM by Kinomescan method relative to control
Sequence of Receptor tyrosine-protein kinase erbB-2 (Homo sapiens) (P04626 whole entry, the tested form may be a part): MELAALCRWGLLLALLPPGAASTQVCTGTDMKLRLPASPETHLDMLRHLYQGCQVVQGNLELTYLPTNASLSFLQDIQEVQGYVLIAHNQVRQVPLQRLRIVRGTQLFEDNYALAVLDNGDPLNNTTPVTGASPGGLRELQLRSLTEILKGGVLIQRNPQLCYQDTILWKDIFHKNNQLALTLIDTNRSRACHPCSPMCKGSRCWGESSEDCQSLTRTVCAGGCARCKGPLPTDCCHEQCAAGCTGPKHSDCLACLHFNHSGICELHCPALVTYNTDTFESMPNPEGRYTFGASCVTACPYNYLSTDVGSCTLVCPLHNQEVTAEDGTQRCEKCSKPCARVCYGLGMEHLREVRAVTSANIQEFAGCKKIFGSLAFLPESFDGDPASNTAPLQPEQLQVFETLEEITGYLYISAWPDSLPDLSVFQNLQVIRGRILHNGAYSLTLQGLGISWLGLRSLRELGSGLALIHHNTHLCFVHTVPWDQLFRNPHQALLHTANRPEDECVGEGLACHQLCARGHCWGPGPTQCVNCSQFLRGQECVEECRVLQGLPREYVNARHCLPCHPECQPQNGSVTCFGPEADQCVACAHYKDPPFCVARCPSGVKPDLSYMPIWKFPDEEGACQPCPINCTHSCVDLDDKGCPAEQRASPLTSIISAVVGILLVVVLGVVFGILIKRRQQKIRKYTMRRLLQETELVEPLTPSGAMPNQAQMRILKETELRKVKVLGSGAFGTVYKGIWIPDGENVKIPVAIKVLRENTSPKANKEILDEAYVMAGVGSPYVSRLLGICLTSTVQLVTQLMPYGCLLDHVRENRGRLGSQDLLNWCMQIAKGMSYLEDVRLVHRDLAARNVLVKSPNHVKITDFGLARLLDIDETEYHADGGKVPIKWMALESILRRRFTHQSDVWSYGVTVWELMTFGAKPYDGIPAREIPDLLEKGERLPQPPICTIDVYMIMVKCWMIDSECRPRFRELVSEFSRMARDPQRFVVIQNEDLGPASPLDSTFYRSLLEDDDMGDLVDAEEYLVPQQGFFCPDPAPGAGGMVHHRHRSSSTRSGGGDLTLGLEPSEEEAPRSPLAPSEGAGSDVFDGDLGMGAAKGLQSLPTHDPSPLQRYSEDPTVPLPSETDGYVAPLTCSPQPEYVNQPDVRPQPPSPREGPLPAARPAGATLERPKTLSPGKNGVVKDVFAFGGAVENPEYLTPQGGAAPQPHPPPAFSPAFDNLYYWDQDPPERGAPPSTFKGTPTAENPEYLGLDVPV

[10] = target: Homeodomain-interacting protein kinase 2 (Homo sapiens) (UniProt Q9H2X6); experiment: Binding affinity to wild-type human partial length HIPK2 (M153 to S564 residues) expressed in mammalian expression system assessed as remaining unbound target protein level at 1000 nM by Kinomescan method relative to control
Outline: (§3)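 KINOMEscan binding panel of 468 kinases/mutants. Inhibitor was tested at a single concentration of 1 μM. Binding is reported as percent of control, defined relative to a DMSO control.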

[11] = test system: Mast/stem cell growth factor receptor Kit (Homo sapiens), P10721 [V559D]; experiment: Binding affinity to human partial length KIT V559D mutant (Y545 to D952 residues) expressed in bacterial expression system assessed as remaining unbound target protein level at 1000 nM by Kinomescan method relative to control; outline: as §2
Sequence of Mast/stem cell growth factor receptor Kit (Homo sapiens), P10721 [V559D] (P10721 whole entry V559D, the tested form may be a part): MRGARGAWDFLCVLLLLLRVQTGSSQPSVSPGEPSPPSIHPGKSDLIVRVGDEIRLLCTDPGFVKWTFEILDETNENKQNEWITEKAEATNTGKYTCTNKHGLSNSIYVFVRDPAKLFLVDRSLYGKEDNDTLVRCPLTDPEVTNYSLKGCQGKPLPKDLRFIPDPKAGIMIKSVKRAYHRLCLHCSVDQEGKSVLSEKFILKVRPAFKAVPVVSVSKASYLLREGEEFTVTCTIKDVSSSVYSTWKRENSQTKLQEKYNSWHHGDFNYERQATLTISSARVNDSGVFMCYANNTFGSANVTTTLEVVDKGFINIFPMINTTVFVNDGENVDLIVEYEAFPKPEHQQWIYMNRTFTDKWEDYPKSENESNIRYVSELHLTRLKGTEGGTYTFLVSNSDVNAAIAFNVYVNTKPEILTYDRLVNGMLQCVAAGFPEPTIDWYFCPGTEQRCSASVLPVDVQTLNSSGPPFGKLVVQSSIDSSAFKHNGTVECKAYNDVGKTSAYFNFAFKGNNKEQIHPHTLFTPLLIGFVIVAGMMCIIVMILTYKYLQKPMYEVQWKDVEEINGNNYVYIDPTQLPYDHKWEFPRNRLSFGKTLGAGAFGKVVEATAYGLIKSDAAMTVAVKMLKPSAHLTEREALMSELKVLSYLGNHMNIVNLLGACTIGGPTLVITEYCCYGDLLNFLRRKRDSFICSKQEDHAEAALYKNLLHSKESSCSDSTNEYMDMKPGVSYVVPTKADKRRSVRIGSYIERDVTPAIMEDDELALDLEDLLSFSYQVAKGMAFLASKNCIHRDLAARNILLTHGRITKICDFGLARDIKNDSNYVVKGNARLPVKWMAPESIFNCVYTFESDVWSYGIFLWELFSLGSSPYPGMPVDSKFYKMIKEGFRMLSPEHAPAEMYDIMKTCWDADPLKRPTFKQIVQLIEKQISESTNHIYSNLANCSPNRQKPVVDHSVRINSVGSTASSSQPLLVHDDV

[12] = target: Mitogen-activated protein kinase kinase kinase 10 (Homo sapiens) (UniProt Q02779); experiment: Binding affinity to wild-type human partial length MLK2 (V52 to W380 residues) expressed in bacterial expression system assessed as remaining unbound target protein level at 1000 nM by Kinomescan method relative to control; outline: as §3
Sequence of Mitogen-activated protein kinase kinase kinase 10 (Homo sapiens) (Q02779 whole entry, looked up, the tested form may be a part): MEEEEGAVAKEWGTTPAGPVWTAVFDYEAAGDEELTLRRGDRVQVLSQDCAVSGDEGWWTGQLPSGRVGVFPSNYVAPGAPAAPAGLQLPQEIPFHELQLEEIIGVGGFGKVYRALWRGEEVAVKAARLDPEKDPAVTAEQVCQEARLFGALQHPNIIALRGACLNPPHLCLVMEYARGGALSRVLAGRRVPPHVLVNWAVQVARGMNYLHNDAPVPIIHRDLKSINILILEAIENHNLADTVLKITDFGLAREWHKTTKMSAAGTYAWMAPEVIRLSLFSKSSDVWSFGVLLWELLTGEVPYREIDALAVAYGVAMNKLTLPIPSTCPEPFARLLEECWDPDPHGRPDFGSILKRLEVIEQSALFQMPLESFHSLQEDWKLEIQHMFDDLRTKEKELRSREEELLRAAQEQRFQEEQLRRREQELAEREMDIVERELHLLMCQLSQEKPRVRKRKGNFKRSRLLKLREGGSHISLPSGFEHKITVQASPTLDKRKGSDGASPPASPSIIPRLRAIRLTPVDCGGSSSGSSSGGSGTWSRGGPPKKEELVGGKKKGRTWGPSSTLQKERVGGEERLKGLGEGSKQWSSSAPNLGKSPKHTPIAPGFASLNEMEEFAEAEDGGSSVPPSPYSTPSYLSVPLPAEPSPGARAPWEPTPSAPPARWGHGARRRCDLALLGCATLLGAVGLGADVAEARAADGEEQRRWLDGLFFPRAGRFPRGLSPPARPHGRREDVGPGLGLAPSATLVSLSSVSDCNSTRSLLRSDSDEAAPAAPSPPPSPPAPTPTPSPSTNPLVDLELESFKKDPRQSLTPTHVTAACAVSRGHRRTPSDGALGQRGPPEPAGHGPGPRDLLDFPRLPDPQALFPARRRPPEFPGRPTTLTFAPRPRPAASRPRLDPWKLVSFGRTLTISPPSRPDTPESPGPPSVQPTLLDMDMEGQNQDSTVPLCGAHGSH

[13] = target: Calcium-dependent protein kinase 1 (Plasmodium falciparum) (UniProt P62344); experiment: Binding affinity to wild-type Plasmodium falciparum full length CDPK1 (M1 to S524 residues) expressed in mammalian expression system assessed as remaining unbound target protein level at 1000 nM by Kinomescan method relative to control
Outline: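 KINOMEscan competitive binding profile at 1 μM inhibitor. Remaining target binding reported as percent of DMSO control.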

[14] = target: Serine/threonine-protein kinase PRP4 homolog (Homo sapiens) (UniProt Q13523); experiment: Binding affinity to wild-type human partial length PRP4 (D657 to I1007 residues) expressed in bacterial expression system assessed as remaining unbound target protein level at 1000 nM by Kinomescan method relative to control
[15] = target: Rho-associated protein kinase 1 (Homo sapiens) (UniProt Q13464); experiment: Binding affinity to wild-type human partial length ROCK1 (M1 to R415 residues) expressed in mammalian expression system assessed as remaining unbound target protein level at 1000 nM by Kinomescan method relative to control
Sequence of Rho-associated protein kinase 1 (Homo sapiens) (Q13464 2-1354 limits assumed): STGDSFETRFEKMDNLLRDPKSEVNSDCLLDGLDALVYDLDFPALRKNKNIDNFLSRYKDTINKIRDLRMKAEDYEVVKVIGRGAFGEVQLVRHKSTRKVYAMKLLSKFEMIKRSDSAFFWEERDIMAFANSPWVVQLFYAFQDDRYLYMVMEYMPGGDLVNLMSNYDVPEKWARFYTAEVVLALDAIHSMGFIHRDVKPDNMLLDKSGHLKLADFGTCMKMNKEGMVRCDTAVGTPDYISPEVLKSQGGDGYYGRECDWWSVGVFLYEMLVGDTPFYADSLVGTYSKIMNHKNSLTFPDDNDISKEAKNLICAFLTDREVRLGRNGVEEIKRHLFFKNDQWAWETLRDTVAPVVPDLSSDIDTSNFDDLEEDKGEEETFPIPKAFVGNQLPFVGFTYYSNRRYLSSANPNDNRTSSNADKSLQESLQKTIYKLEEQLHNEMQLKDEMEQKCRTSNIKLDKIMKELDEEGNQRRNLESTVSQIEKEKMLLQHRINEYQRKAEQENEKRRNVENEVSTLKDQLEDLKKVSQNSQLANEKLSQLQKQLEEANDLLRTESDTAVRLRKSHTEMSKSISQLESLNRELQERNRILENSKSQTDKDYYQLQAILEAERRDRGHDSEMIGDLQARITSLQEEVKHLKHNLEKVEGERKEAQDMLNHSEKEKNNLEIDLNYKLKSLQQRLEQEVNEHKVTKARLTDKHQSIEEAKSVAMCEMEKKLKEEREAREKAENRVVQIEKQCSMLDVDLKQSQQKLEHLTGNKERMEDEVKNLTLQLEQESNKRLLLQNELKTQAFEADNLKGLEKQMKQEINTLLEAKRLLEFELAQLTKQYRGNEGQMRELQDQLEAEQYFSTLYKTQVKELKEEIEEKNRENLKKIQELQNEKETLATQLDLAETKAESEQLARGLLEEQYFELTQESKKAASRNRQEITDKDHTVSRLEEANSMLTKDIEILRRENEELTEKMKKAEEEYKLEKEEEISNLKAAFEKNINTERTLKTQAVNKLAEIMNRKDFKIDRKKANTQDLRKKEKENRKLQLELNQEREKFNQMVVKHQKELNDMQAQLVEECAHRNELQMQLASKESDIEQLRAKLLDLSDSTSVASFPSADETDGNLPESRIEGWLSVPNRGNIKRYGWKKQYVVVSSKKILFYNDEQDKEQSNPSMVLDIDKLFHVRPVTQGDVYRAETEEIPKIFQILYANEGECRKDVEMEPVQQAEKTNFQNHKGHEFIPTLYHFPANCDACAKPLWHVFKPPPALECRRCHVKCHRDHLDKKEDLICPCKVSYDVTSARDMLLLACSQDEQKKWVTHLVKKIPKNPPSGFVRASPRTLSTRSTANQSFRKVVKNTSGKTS

[16] = target: Proto-oncogene tyrosine-protein kinase Src (Homo sapiens) (UniProt P12931); experiment: Binding affinity to wild-type human partial length SRC (L240 to L536 residues) expressed in bacterial expression system assessed as remaining unbound target protein level at 1000 nM by Kinomescan method relative to control
Sequence of Proto-oncogene tyrosine-protein kinase Src (Homo sapiens) (P12931 2-536 limits assumed): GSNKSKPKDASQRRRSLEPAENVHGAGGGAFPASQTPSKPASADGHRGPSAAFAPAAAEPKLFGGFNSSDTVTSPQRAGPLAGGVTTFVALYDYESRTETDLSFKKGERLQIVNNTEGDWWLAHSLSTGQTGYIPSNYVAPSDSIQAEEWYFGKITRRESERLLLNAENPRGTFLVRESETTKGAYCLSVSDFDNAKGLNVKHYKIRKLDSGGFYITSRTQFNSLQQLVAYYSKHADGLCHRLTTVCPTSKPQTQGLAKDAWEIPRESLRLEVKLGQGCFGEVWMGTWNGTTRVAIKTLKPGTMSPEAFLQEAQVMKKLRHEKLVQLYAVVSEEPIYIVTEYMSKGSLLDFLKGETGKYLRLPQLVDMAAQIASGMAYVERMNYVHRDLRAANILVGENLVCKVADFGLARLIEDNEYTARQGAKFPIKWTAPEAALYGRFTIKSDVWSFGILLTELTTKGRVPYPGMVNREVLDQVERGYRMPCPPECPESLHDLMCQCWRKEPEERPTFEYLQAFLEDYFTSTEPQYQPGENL

[17] = target: Testis-specific serine/threonine-protein kinase 3 (Homo sapiens) (UniProt Q96PN8); experiment: Binding affinity to wild-type human full length TSSK3 (M1 to T268 residues) expressed in mammalian expression system assessed as remaining unbound target protein level at 1000 nM by Kinomescan method relative to control
Outline: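 KINOMEscan competition binding profile across a panel of 468 kinases and mutants, with the inhibitor tested at a single concentration of 1 μM. Binding is reported as percent of control, meaning signal relative to a DMSO control.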

[18] = target: Serine/threonine-protein kinase 32C (Homo sapiens) (UniProt Q86UX6); experiment: Binding affinity to wild-type human partial length YANK3 (M68 to G486 residues) expressed in bacterial expression system assessed as remaining unbound target protein level at 1000 nM by Kinomescan method relative to control

COCCN[C@H]1CC[C@H](Nc2cc(-c3csc(NCC4(C#N)CCOCC4)n3)c(Cl)cn2)CC1
Activity (Homo sapiens): inactive | clearance [1]: 4.55 L/h/kg | TGI (MV4-11): Active | Activity [2]: 100% | Activity [3]: 98% | Activity [4]: 100% | Activity [5]: 92% | Activity [6]: 76% | Activity [7]: 82% | Activity [8]: 85% | Activity [9]: 97% | Activity [10]: 74% | Activity [11]: 100% | Activity [12]: 99% | Activity [13]: 77% | Activity [14]: 100% | Activity [15]: 93% | Activity [16]: 89% | Activity [17]: 99% | Activity [18]: 90%
